Fh CTSL1 inh = Fasciola hepatica cathepsin L1 inhibitors, primary screen, counter-screen for PFM18AAP inhibitor project, biochemical, QFRET, fluorogenic peptide substrate; recombinant F. hepatica cathepsin L1, Z-Leu-Arg-MCA fluorescence; AID 1906, 2009; inhibition, % at 5.96 µM; actives 0.49% (n = 300,000);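 active = inhibition above the mean of all tested compounds plus 3 SD, set per screening campaign, cut at about 17% in these data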;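 note: 0% = plate median of test compound wells and 100% = 1 µM Z-Phe-Ala-diazomethylketone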
TDP2 inh = human TDP2 enzyme inhibitors, primary screen, biochemical, epi absorbance, recombinant enzyme | T5PNP hydrolysis, p-nitrophenol absorbance 415 nm | inhibition, % at 12.8 µM | actives 0.34% (n = 370,000);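 active = inhibition above the mean of all tested compounds plus 3 SD, set per campaign, cut at about 25% in these data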;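 note: 0% = DMSO with enzyme and 100% = buffer with substrate but no TDP2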
Target sequence (O95551 whole entry, looked up): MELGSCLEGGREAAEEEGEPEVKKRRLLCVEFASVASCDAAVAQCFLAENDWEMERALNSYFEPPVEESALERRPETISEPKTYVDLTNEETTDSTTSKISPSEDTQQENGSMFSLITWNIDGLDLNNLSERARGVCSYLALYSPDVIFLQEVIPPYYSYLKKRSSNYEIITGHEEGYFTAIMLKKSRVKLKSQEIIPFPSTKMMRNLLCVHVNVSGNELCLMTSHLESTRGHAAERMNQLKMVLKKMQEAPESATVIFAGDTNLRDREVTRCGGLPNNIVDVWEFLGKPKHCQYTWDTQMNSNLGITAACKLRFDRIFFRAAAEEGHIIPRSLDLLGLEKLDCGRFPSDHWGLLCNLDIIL
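Assay system: Recombinant human TDP2 | Quantity: 120 nM TDP2 per well | Incubation: 2 h at 37 °C | Signal: Epi absorbance | Evaluation: Percent inhibition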
NSD2 inh = NSD2 histone methyltransferase inhibitors, primary screen, biochemical, AlphaScreen, single concentration, set 2. NSD2 peptide methylation, 120 min. inhibition, % at 12.5 µM. actives 0.54% (n = 310,000). AID 743445, 2014; in the data active = inhibition above about 50%
SUMO HTRF inh = inhibitors of in vitro SUMOylation cascade, primary screen, biochemical, HTRF, uHTS; inhibition, % at 35 µM; actives 0.36% (n = 290,000); HTRF SUMOylation assay, SAE1/SAE2 + UBC9; in the data active = inhibition above about 50%, passing the limit was not always enough
Target sequence (P63279 whole entry, looked up): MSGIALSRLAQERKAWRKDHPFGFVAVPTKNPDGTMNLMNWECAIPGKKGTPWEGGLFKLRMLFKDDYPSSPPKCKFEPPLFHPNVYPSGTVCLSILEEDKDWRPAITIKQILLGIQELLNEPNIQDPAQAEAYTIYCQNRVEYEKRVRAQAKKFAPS
* hit, by the source's call; x = no result shown. Rows were chosen to be rich in hits. Some 1.2% of all compounds tested hit in one or more screens of this group.

SMILES	Fh CTSL1 inh	TDP2 inh	NSD2 inh	SUMO HTRF inh
Cc1ccnc(N=Cc2nc(-c3ccccc3Br)oc2O)c1	67*	6	6	-2
O=C(O[C@@H]1OC2COC(=O)c3cc(O)c(O)c(O)c3-c3c(cc(O)c(O)c3O)C(=O)O[C@@H]([C@H]1O)[C@@H]2O)c1cc(O)c(O)c(O)c1	-2	x	x	89*
CC(=O)Oc1ccc(C23c4ccccc4C2(OC(C)=O)c2cc(OC(C)=O)ccc23)cc1 (configuration not stated)	x	0	-6	x
CN(C)C(CNC(=O)c1cc(Br)ccc1Cl)c1ccco1 (configuration not stated)	22*	-1	1	-16
CC(=O)OCCn1c2nc(=O)[nH]c(=O)c-2nc2cc(C)c(C)cc21	x	9	5	60*
COC(=O)C(NC(=O)CN1C(=O)c2ccccc2C1=O)c1ccc(O)c(OC)c1 (configuration not stated)	17*	-9	-1	13
CC(C)NC(=O)C(c1ccc(F)cc1)N(Cc1ccco1)C(=O)CCC(=O)Nc1ccccn1 (configuration not stated)	-2	-17	-3	1
NC(=O)CC(NC(=O)Cc1ccc(Br)cc1)c1ccc(NCCc2ccccc2F)c([N+](=O)[O-])c1 (configuration not stated)	1	-1	x	63*
COc1ccccc1NC(=S)N(CCc1ccc(OC)c(OC)c1)Cc1ccccn1	18*	-12	x	9
CCS(=O)(=O)C1=NN2C(=N)/C(=C\c3ccc(OC(=O)c4ccco4)c(Br)c3)C(=O)N=C2S1	1	x	20	19
O=C(CSc1nnc(CNC(=O)c2cccs2)o1)Nc1cccc(Cl)c1	1	4	2	-10
CC(C)[C@H](NC(=O)C1(c2ccccc2)CCN(C(=O)OC(C)(C)C)CC1)C(=O)O	27*	-4	-4	9
Cc1cccc(CCNC(=O)C2CC(O)CN2C(=O)Nc2ccccc2)c1 (configuration not stated)	x	-3	-2	x
COc1ccc(NC(=O)c2sc(NC(=O)COc3ccccc3)nc2C)cc1	0	0	-3	22
CC(C)CC(NC(=O)C1CCC(C)CC1)C(=O)NCc1ccco1 (configuration not stated)	23*	-14	x	0
CCCC(=O)OCCNc1cc(SCc2ccco2)c2nonc2c1[N+](=O)[O-]	12	13	2	90*
N/C(CCS(=O)(=O)c1ccc(Cl)cc1)=N\OC(=O)c1ccccc1Cl	25*	-2	-5	9
O=C(CCN1C(=O)/C(=C/c2ccc(Cl)cc2)SC1=S)Nc1cccc(C(=O)O)c1	8	6	-4	22
COc1ccc(-c2ccc(Nc3ccc(C(=O)N4CCOCC4)cc3)nn2)cc1OC	3	7	-3	-2
C/C(CC(=O)N1CCCC1)=N\NC(=O)c1cc2ccccc2cc1O	3	11	70*	-3
Cc1occc1C(=O)NNC(=S)NCc1ccccc1	17*	1	1	-12
c1ccc(OCCOCCN2CCOCC2)cc1	4	3	-6	4
COc1cc2cc(NC(C)=O)cc(NCc3ccccc3)c2cc1OC	x	6	37	97
CCOC(=O)N1CCN(C(=O)Nc2cccc3ccccc23)CC1	17*	-3	2	32
O=C(Nc1nnc(-c2ccccc2SCc2ccccc2)s1)Nc1ccccc1F	1	x	x	70*
SMILES	Fh CTSL1 inh	TDP2 inh	NSD2 inh	SUMO HTRF inh
Cc1ccccc1Nc1nc(N)nc(COC(=O)c2ccco2)n1	x	-9	-2	x
Cc1c(C(=O)N2CCOCC2)sc(NC(=O)c2ccc([N+](=O)[O-])cc2)c1C#N	0	8	4	-14
[C-]#[N+][C@]12C(=O)[C@H](C=C(Cl)[C@@]1(C)C=C)C(C)(C)[C@H]1C(=O)N(C)c3cccc2c31	x	-9	x	x
COc1cccc(C(=O)NCCS(=O)(=O)N2CCN(C(=O)c3ccco3)CC2)c1	3	6	x	x
CC1CCN(CCCNC(=O)c2ccc(CS(=O)(=O)Cc3ccccc3F)o2)CC1	x	3	1	-10
CO[C@H]1C=CO[C@@]2(C)Oc3c(C)c(O)c4c(O)c(c(C=NN5CCN(C6CCCC6)CC5)c(O)c4c3C2=O)NC(=O)C(C)=CC=C[C@H](C)[C@H](O)[C@@H](C)[C@@H](O)[C@@H](C)[C@H](OC(C)=O)[C@@H]1C	x	x	x	52*
CNC[C@H]1Oc2ccc(NC(=O)Nc3ccccc3)cc2CC(=O)N([C@H](C)CO)C[C@H]1C	x	2	x	x
O=C(NCCO)/C(=C\c1cccs1)NC(=O)c1cccs1	18*	8	8	-1
N#Cc1nc(NCC(F)F)nc(Nc2cc(F)cc(F)c2)n1	x	-23	x	x
CCN(CC)CCN(C(=O)CCS(=O)(=O)c1ccccc1)c1nc2cc(OC)c(OC)cc2s1	7	-14	11	-6
CC(/C=C/c1ccc(N(C)C)cc1)=N\N=C(/N)SC1CC(=O)N(c2ccc(C(=O)O)cc2)C1=O (configuration not stated)	22*	1	12	0
S=C(Nc1ccc2nc(-c3ccccn3)c(-c3ccccn3)nc2c1)N1CCCCC1	x	x	x	69*
Oc1ccc(N=Cc2ccc(-c3cccs3)s2)cc1	40*	9	x	80
COc1ccc(C(=O)Oc2ccc[nH]c2=O)cc1	-5	0	-3	10
CCOC(=O)CC[C@H]1CC[C@]2(CCCN(C(=O)c3ccc4ccccc4n3)C2)O1	x	6	x	x
COc1ccc(CC(=O)OCC(=O)NCc2ccc3c(c2)OCO3)cc1OC	x	-2	-4	x
Cc1cc(Br)cn2c(Cc3ccsc3)c(-c3cccc(Br)c3)nc12	x	-3	x	x
Cc1c(C(=O)N2CCOCC2)sc(NC(=O)CCl)c1C#N	17*	-3	x	6
O=C1OC(Nc2cc(Br)cc3cccnc23)c2ccccc21 (configuration not stated)	98*	79*	104*	88*
CCc1ccc(S(=O)(=O)/N=C2\C=C(NS(=O)(=O)c3ccccc3)C(=O)c3ccccc32)cc1	x	18	128*	17
C/C=C\C=C/C(=O)Nc1cccc(C2=NOC3(C2)C[C@@H](C(N)=O)N(C(=O)/C=C/C=C\C)C3)c1 (some centres not stated)	5	x	x	-6
Cc1nn(C)c(C)c1NC(=O)Nc1ccc(Cl)c(Cl)c1	20*	-9	-3	18
CC1CC(C)CN(C(=O)COC(=O)c2ccc([N+](=O)[O-])o2)C1 (configuration not stated)	x	16	-1	x
CCN(CC)c1ccc(/C=C2/C(=O)N(c3ccc([N+](=O)[O-])cc3)N=C2N2CCOCC2)cc1	1	x	2	16
CCOC(=O)C1(C)CCCN(C(=O)c2cccs2)C1 (configuration not stated)	x	-12	-2	x
CC(=O)NNc1cc(N2CCOCC2)nc(N2CCOCC2)n1	0	10	x	30
O/N=C/c1ccc2cccc(OCc3ccccc3)c2n1	1	-6	-1	20
CNC(=O)[C@H](C)[C@@H]1C[C@@]1(C)[C@@H](NC(=O)OCc1ccccc1)c1ccccc1	18*	3	x	14
O=C1C2=C(c3ccccc31)[N+](=O)C1CCCCC1N2[O-] (configuration not stated)	-4	25*	9	29
Cc1cccn2cc(-c3ccc(S(=O)(=O)N4CCCCC4)cc3)nc12	-1	-2	-5	36
